# Measurements pooled from the literature.
# BCHE: Cholinesterase (BCHE, Homo sapiens, UniProt P06276)
# Oprk1: Kappa-type opioid receptor (Oprk1, Mus musculus, UniProt P33534)
Compound,target,test,measurement,value
C=CCOc1ccc(C(=O)/C=C/c2ccc(OC)cc2)c(OS(=O)(=O)c2ccc(OC)cc2)c1I,BCHE,"enzyme activity, inhibitor",IC50,30.1 µM
Cc1c(CC(=O)N[C@@H](CN2CCc3ccccc3C2)C(C)C)cccc1[N+](=O)[O-],Oprk1,"ligand displacement, radioligand",Ki,3.38 µM
CC(C)c1cc2c(c(O)c1O)[C@@]13CCCC(C)(C)[C@@H]1C[C@@H]2OC3=O,BCHE,"enzyme activity, inhibitor",IC50,0.00095 µM
COc1c2c(cc3c1-c1c(cc4c(c1OC)OCO4)C[C@H](C)[C@H](C)C3)OCO2,BCHE,"enzyme activity, inhibitor, Ellman",IC50,> 100 µM
CC(C)[C@@H](CN1CCc2ccccc2C1)NC(=O)Cc1c[nH]c2ccccc12,Oprk1,"ligand displacement, radioligand",Ki,2.75 µM
Cn1cc2cc(C(F)(F)c3nnc4ccc(-c5cnn(C6CC6)c5)nn34)c(F)cc2n1,"Fibroblast growth factor receptor 4 (FGFR4, Homo sapiens, UniProt P22455)","enzyme activity, inhibitor, ADP detection",IC50,> 1 µM
COc1cc(/C=C/C(=O)O)ccc1OCc1cn(CC(=O)Nc2ccc(Cl)cc2Cl)nn1,BCHE,"enzyme activity, inhibitor, Ellman",IC50,12 µM
CCCC[C@H](NC(C)=O)C(=O)N[C@H]1CC(=O)NCCCC[C@@H](C(=O)N2CCC[C@@H]2C(=O)N[C@@H](C(=O)N2CCC[C@@H]2C(N)=O)C(C)C)NC(=O)[C@H](Cc2c[nH]c3ccccc23)NC(=O)[C@H](CCCNC(=N)N)NC(=O)[C@@H](Cc2ccccc2)NC(=O)[C@@H]2CCCN2C1=O,"Melanocortin receptor 4 (MC4R, Homo sapiens, UniProt P32245)","cAMP, agonist",EC50,0.00089 µM
CC(C)c1cc2c(c(O)c1O)[C@@]13CCCC(C)(C)[C@@H]1[C@H](OC3=O)[C@H]2O,BCHE,"enzyme activity, inhibitor",IC50,0.00075 µM
C=CCOc1ccc(C(=O)/C=C/c2ccc(OC)cc2)c(O)c1I,BCHE,"enzyme activity, inhibitor",IC50,22.4 µM
CC(C)c1cc2c(c(O)c1O)[C@@]1(C(=O)O)CCCC(C)(C)[C@@H]1CC2,BCHE,"enzyme activity, inhibitor, absorbance",Ki,0.00049 µM
C=CCOc1ccc(C(=O)/C=C/c2cccc(F)c2)c(OS(=O)(=O)c2ccc(OC)cc2)c1I,BCHE,"enzyme activity, inhibitor",IC50,14.5 µM
CC(C)[C@@H](CN1CCc2ccccc2C1)NC(=O)c1cccc(-c2cccc(O)c2)c1,Oprk1,"ligand displacement, radioligand",Ki,0.81 µM
CC(=O)N[C@H]1[C@@H](O[C@@H]2O[C@H](C[C@@H](O)[C@H]3O[C@@H](n4ccc(=O)[nH]c4=O)[C@H](O)[C@@H]3O)[C@H](O)[C@H](O)[C@H]2NC(=O)/C=C/CCCCCCCCCC(C)C)O[C@H](CO)[C@@H](O)[C@@H]1O,"UDP-N-acetylglucosamine--dolichyl-phosphate N-acetylglucosaminephosphotransferase (Homo sapiens, UniProt Q9H3H5)","enzyme activity, inhibitor",IC50,1.53 µM
CC(C)c1cc2c(c(O)c1O)[C@@]13CCCC(C)(C)[C@@H]1[C@@H](O)[C@@H]2OC3=O,BCHE,"enzyme activity, inhibitor",IC50,0.00141 µM
C=CCOc1ccc(C(=O)/C=C/c2cccc(F)c2)c(OS(=O)(=O)c2ccc(F)cc2)c1I,BCHE,"enzyme activity, inhibitor",IC50,30.2 µM
